Laboratory results: ChEMBL document CHEMBL4406880, “Design, synthesis, and bioactivity of dihydropyrimidine derivatives as kinesin spindle protein inhibitors” (Bioorg Med Chem, 2019)

Columns and labels:
Type in all cases: functional
[1] = tested on: K562; assay: Growth inhibition of human K562 cells assessed as growth percentage at 10 uM incubated for 48 hrs by sulforhodamine B assay relative to control; conditions: K562, 48 h, read-out: Activity
In short: (§1)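 NCI-60 one-dose screen. Cells in RPMI 1640 with 5% FBS and 2 mM L-glutamine, seeded at 5,000–40,000 cells/well according to doubling time, and preincubated overnight at 37 °C, 5% CO2. A time-zero plate was TCA-fixed at drug addition. Compound from DMSO stock, final 10 µM, 48 h; DMSO vehicle controls. Fixation with TCA, 10% final (16% for suspension cells). SRB stain, Tris solubilization, A515. Result given as % growth versus untreated cells.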

[2] = tested on: U-251; assay: Growth inhibition of human U251 cells assessed as growth percentage at 10 uM incubated for 48 hrs by sulforhodamine B assay relative to control; conditions: U-251, 48 h, read-out: Activity
In short: (§2)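 NCI-60 single-dose screen. Cells were grown in RPMI 1640 with 5% FBS and 2 mM L-glutamine and plated at 5,000–40,000 cells/well. After an overnight preincubation at 37 °C in 5% CO2, compound was added at a final 10 µM from a DMSO stock, with DMSO/PBS controls. After 48 h, cells were TCA-fixed and stained with 0.4% SRB, and absorbance was read at 515 nm. Growth is given as a percentage of untreated control.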

[3] = tested on: SK-MEL-2; assay: Growth inhibition of human SK-MEL-2 cells assessed as growth percentage at 10 uM incubated for 48 hrs by sulforhodamine B assay relative to control; conditions: SK-MEL-2, 48 h, read-out: Activity; in short: as §2
[4] = tested on: SK-MEL-5; assay: Growth inhibition of human SK-MEL-5 cells assessed as growth percentage at 10 uM incubated for 48 hrs by sulforhodamine B assay relative to control; conditions: SK-MEL-5, 48 h, read-out: Activity; in short: as §2
[5] = tested on: OVCAR-4; assay: Growth inhibition of human OVCAR4 cells assessed as growth percentage at 10 uM incubated for 48 hrs by sulforhodamine B assay relative to control; conditions: OVCAR-4, 48 h, read-out: Activity; in short: as §1
[6] = tested on: UACC-62; assay: Growth inhibition of human UACC62 cells assessed as growth percentage at 10 uM incubated for 48 hrs by sulforhodamine B assay relative to control; conditions: UACC-62, 48 h, read-out: Activity; in short: as §2
[7] = tested on: SN12C; assay: Growth inhibition of human SN12C cells assessed as growth percentage at 10 uM incubated for 48 hrs by sulforhodamine B assay relative to control; conditions: read-out: Activity; in short: as §2
[8] = tested on: EKVX; assay: Growth inhibition of human EKVX cells assessed as growth percentage at 10 uM incubated for 48 hrs by sulforhodamine B assay relative to control; conditions: read-out: Activity
In short: (§3)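 NCI-60 one-dose screen: cells in RPMI 1640 with 5% FBS and 2 mM L-glutamine, plated at 5,000–40,000 cells/well and preincubated 24 h at 37 °C, 5% CO2. Compound is added from a DMSO stock to a final 10 µM and incubated 48 h. Cells are TCA-fixed and stained with sulforhodamine B, read at 515 nm. Output is % growth versus untreated control, with a time-zero plate.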

[9] = tested on: SW-620; assay: Growth inhibition of human SW620 cells assessed as growth percentage at 10 uM incubated for 48 hrs by sulforhodamine B assay relative to control; conditions: SW-620, 48 h, read-out: Activity; in short: as §2
[10] = tested on: KM12; assay: Growth inhibition of human KM12 cells assessed as growth percentage at 10 uM incubated for 48 hrs by sulforhodamine B assay relative to control; conditions: KM12, 48 h, read-out: Activity; in short: as §1
[11] = tested on: SK-OV-3; assay: Growth inhibition of human SKOV3 cells assessed as growth percentage at 10 uM incubated for 48 hrs by sulforhodamine B assay relative to control; conditions: SK-OV-3, 48 h, read-out: Activity; in short: as §2
[12] = tested on: NCI-H322M; assay: Growth inhibition of human NCI-H322M cells assessed as growth percentage at 10 uM incubated for 48 hrs by sulforhodamine B assay relative to control; conditions: read-out: Activity; in short: as §1
[13] = tested on: SF-268; assay: Growth inhibition of human SF268 cells assessed as growth percentage at 10 uM incubated for 48 hrs by sulforhodamine B assay relative to control; conditions: SF-268, 48 h, read-out: Activity; in short: as §2
[14] = tested on: ACHN; assay: Growth inhibition of human ACHN cells assessed as growth percentage at 10 uM incubated for 48 hrs by sulforhodamine B assay relative to control; conditions: read-out: Activity; in short: as §3
[15] = tested on: SF-295; assay: Growth inhibition of human SF295 cells assessed as growth percentage at 10 uM incubated for 48 hrs by sulforhodamine B assay relative to control; conditions: SF-295, 48 h, read-out: Activity; in short: as §2
[16] = tested on: M14; assay: Growth inhibition of human M14 cells assessed as growth percentage at 10 uM incubated for 48 hrs by sulforhodamine B assay relative to control; conditions: M14, 48 h, read-out: Activity; in short: as §1
[17] = tested on: NCI-H522; assay: Growth inhibition of human NCI-H522 cells assessed as growth percentage at 10 uM incubated for 48 hrs by sulforhodamine B assay relative to control; conditions: NCI-H522, 48 h, read-out: Activity; in short: as §1
[18] = tested on: HCT-116; assay: Growth inhibition of human HCT116 cells assessed as growth percentage at 10 uM incubated for 48 hrs by sulforhodamine B assay relative to control; conditions: HCT-116, 48 h, read-out: Activity; in short: as §3
[19] = tested on: Malme-3M; assay: Growth inhibition of human MALME-3M cells assessed as growth percentage at 10 uM incubated for 48 hrs by sulforhodamine B assay relative to control; conditions: read-out: Activity; in short: as §1
[20] = tested on: A498; assay: Growth inhibition of human A498 cells assessed as growth percentage at 10 uM incubated for 48 hrs by sulforhodamine B assay relative to control; conditions: A498, 48 h, read-out: Activity; in short: as §3
[21] = tested on: NCI-H226; assay: Growth inhibition of human NCI-H226 cells assessed as growth percentage at 10 uM incubated for 48 hrs by sulforhodamine B assay relative to control; conditions: NCI-H226, 48 h, read-out: Activity; in short: as §1
[22] = tested on: PC-3; assay: Growth inhibition of human PC3 cells assessed as growth percentage at 10 uM incubated for 48 hrs by sulforhodamine B assay relative to control; conditions: PC-3, 48 h, read-out: Activity; in short: as §2
[23] = tested on: NCI-H460; assay: Growth inhibition of human NCI-H460 cells assessed as growth percentage at 10 uM incubated for 48 hrs by sulforhodamine B assay relative to control; conditions: NCI-H460, 48 h, read-out: Activity; in short: as §1
[24] = tested on: SNB-75; assay: Growth inhibition of human SNB75 cells assessed as growth percentage at 10 uM incubated for 48 hrs by sulforhodamine B assay relative to control; conditions: SNB-75, 48 h, read-out: Activity; in short: as §2
[25] = tested on: LOX IMVI; assay: Growth inhibition of human LOXIMVI cells assessed as growth percentage at 10 uM incubated for 48 hrs by sulforhodamine B assay relative to control; conditions: read-out: Activity; in short: as §1
[26] = tested on: OVCAR-5; assay: Growth inhibition of human OVCAR5 cells assessed as growth percentage at 10 uM incubated for 48 hrs by sulforhodamine B assay relative to control; conditions: OVCAR-5, 48 h, read-out: Activity; in short: as §2

SMILES	growth at 10 µM [1] [%]	growth at 10 µM [2] [%]	growth at 10 µM [3] [%]	growth at 10 µM [4] [%]	growth at 10 µM [5] [%]	growth at 10 µM [6] [%]	growth at 10 µM [7] [%]	growth at 10 µM [8] [%]	growth at 10 µM [9] [%]	growth at 10 µM [10] [%]	growth at 10 µM [11] [%]	growth at 10 µM [12] [%]	growth at 10 µM [13] [%]	growth at 10 µM [14] [%]	growth at 10 µM [15] [%]	growth at 10 µM [16] [%]	growth at 10 µM [17] [%]	growth at 10 µM [18] [%]	growth at 10 µM [19] [%]	growth at 10 µM [20] [%]	also measured
O=C1C2=C(NC(=S)NC2c2ccc3c(c2)OCO3)c2ccccc21 (racemic)	103	97.8	105	101	102	99.7	95.8	102	95.2	109	103	106	91.8	106	102	110	91.5	110	106	109	growth at 10 µM [21]: 92.6%; growth at 10 µM [22]: 96.3%; growth at 10 µM [23]: 111%; growth at 10 µM [24]: 81%; growth at 10 µM [25]: 99.2%; growth at 10 µM [26]: 106%
CC(=O)N1C(=S)NC(C)=C(C(=O)OCC(C)C)C1c1ccc2c(c1)OCO2 (racemic)	78.2	87.5	102	100	79.6	85.7	94.8	99.8	97.3	93.8	100	102	100	105	101	96.4	74.9	93.5	108	104	growth at 10 µM [21]: 94.6%; growth at 10 µM [22]: 81.2%; growth at 10 µM [23]: 105%; growth at 10 µM [24]: 92.2%; growth at 10 µM [25]: 97.5%; growth at 10 µM [26]: 99.4%
O=C1NC2=C(C(=O)c3ccccc32)C(c2ccc3c(c2)OCO3)N1 (racemic)	104	100	108	101	116	101	100	97.4	104	111	104	111	97.4	104	103	110	90.7	108	106	112	growth at 10 µM [21]: 102%; growth at 10 µM [22]: 101%; growth at 10 µM [23]: 113%; growth at 10 µM [24]: 78.5%; growth at 10 µM [25]: 96.8%; growth at 10 µM [26]: 105%
